Experiments:
[1] = system: 3T3-L1 adipocyte; experiment: Glucose consumption in 3T3-L1 adipocyte; format: cell-based
[2] = system: 3T3-L1 preadipocyte; experiment: 3T3-L1 preadipocyte differentiation; format: cell-based; conditions: Oil Red O, TG content; vs induced control
In short: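 3T3-L1 cells seeded at 2×10^4 cells/mL in 6-well plates. Differentiation was induced in DMEM with insulin (10 µg/mL), IBMX (0.5 mM), dexamethasone (1 µM) and 10% FBS for 48 h, then DMEM with insulin and FBS, then basic medium changed every 48 h. Test compound (12.5, 25, 50 µg/mL) was present throughout. Lipid droplets stained with Oil Red O 10 days after induction.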

[3] = system: STZ-induced T1DM; format: in vivo; conditions: glibenclamide group (2.5 mg/kg), STZ induced mice
In short: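 Swiss albino mice (20 ± 5 g, either sex) were given STZ 40 mg/kg i.p. for 5 days; mice with fasting glucose >220 mg/dl were taken as diabetic (18/group). They were dosed orally once daily for 2 weeks. Tail-vein glucose (glucometer) and body weight were recorded at intervals; weight loss was taken as day 1 versus pre-sacrifice weight. Liver and kidneys were weighed at sacrifice for organ index.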

[4] = system: STZ-induced T1DM; experiment: Pancreatic islet mass and pancreas histopathology in STZ-induced T1DM; format: in vivo, mice
In short: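 STZ-diabetic mice (40 mg/kg i.p. × 5 days; glucose >220 mg/dl) were gavaged daily for 2 weeks with test compound at 10 or 20 mg/kg, or glibenclamide 2.5 mg/kg. Pancreas was formalin-fixed, paraffin-embedded, cut at 5 µm and stained with H&E. Islet mass was calculated as pancreas weight × relative β-cell area on slides; ANOVA versus model group.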

[5] = system: gut microbiota; experiment: 16S rRNA gene sequencing of caecal content, STZ induced diabetic rats; format: in vivo; conditions: STZ + Gli (2.5 mg/kg)

With `COc1ccc(Cl)cc1C(=O)NCCc1ccc(S(=O)(=O)NC(=O)NC2CCCCC2)cc1` [Glibenclamide, glibenclamide] the “Glucose consumption (in words)” value [1] was “significantly increased”, the Glucose consumption ([1]; 1 µg/mL) was 12.62 ± 0.67 mmol/L and the 3T3-L1 preadipocyte differentiation [2] was “significant differentiation”. For the same molecule, the renal index [3] was 1.41 ± 0.13, the pancreas histopathology ([4]; STZ induced type I DM) was “almost similar histopathology effect” and the β-cell mass ([4]; glibenclamide group (2.5 mg/kg), STZ induced mice) was 1.5 ± 0.02. For the same molecule, the “Actinobacteria, 16S rRNA gene sequencing of caecal content” value [5] was 0.35 ± 0.03, the “Bacteroidates, 16S rRNA gene sequencing of caecal content” value [5] was 0.28 ± 0.05 and the “Bacteroidetes, 16S rRNA gene sequencing of caecal content” value [5] was 0.23 ± 0.09. The “Bifldobacteriales, 16S rRNA gene sequencing of caecal content” value [5] was 0.5 ± 0.04, the “Burkholderiaies, 16S rRNA gene sequencing of caecal content” value [5] was 0.34 ± 0.04 and the “Campylobacterioles, 16S rRNA gene sequencing of caecal content” value [5] was 0.61 ± 0.09. The “Clostridiales, 16S rRNA gene sequencing of caecal content” value [5] was 0.29 ± 0.05, the “Coriobacteriales, 16S rRNA gene sequencing of caecal content” value [5] was 0.32 ± 0.09 and the “Cyanobacteria, 16S rRNA gene sequencing of caecal content” value [5] was 0.3 ± 0.07. For the same molecule, the “Desulfovibrionales, 16S rRNA gene sequencing of caecal content” value [5] was 0.25 ± 0.06, the “Enterobacteriales, 16S rRNA gene sequencing of caecal content” value [5] was 0.3 ± 0.06 and the “Eryslpelotrichales, 16S rRNA gene sequencing of caecal content” value [5] was 0.5 ± 0.07. The “Firmicutes, 16S rRNA gene sequencing of caecal content” value [5] was 0.22 ± 0.07, the “Lactibacllales, 16S rRNA gene sequencing of caecal content” value [5] was 0.25 ± 0.03 and the “Proteobacteria, 16S rRNA gene sequencing of caecal content” value [5] was 0.28 ± 0.04. For the same molecule, the “Selenomonadales, 16S rRNA gene sequencing of caecal content” value [5] was 0.16 ± 0.03, the “Verrucomicrobia, 16S rRNA gene sequencing of caecal content” value [5] was 0.21 ± 0.07 and the “Verrucomicrobiales, 16S rRNA gene sequencing of caecal content” value [5] was 0.36 ± 0.08.

From publication PMC6923438 (Saudi Journal of Biological Sciences, 2019)
